Source: PubChem
The entries come from a sample that favours hits as a whole.
Lmaj promast: Leishmania major promastigote growth inhibition, primary screen; inhibition, % at 10 µM; Leishmania major promastigotes, resazurin fluorescence viability; 9% of 200,000 active; in the data active = inhibition above about 50%;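 also: promastigotes grown with compound for 44 hours at 28 °C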
HSF1 inhib: HSF1 inhibitors in luciferase reporter cells, primary screen, cell-based, NIH3T3, luminescence | NIH3T3-HGL HSE-luciferase, MG132-induced, luminescence 8 h; hits give low values | activity change, negative = inhibition, % at 7.5 µM (by protocol) | 0.77% of 300,000 active | AID 2098, 2009;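 active = more than half of replicate wells show activity change below -50%, luminescence cut by over half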;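 also: luciferase reports HSF-1 transcriptional activity via heat shock element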
T cruzi repl: inhibitors of intracellular T. cruzi growth, primary screen, luminescence, NIH3T3 host cells | T. cruzi beta-gal in NIH3T3, 90 h | inhibition, % (test concentration not listed) | 1.4% of 300,000 active | AID 1885, 2009;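 active = mean inhibition across valid replicates above about 55%, limit read from the data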;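 also: signal also drops with host cell toxicity which is not excluded here; higher percent means less beta-gal luminescence so fewer parasites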
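System: mouse NIH/3T3 fibroblasts infected with β-gal-expressing T. cruzi Tulahuen C4 / Input: NIH/3T3 cells, 5,000 per well / Buffer or medium: Low-serum DMEM with 2% FBS / Probe or stimulus: 5000 reporter trypomastigotes per well / Schedule: ≥90 h infection period, 3 h prior cell attachment / Measured by: GalScreen luminescence, 60 min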
Hsp70 act: Hsp70 transcriptional activators, primary screen, cell-based, HeLa, Hsp70 promoter luciferase, luminescence, 10 µM | HeLa Hsp70 promoter luciferase reporter; scaled: vehicle 0, proteasome-inhibitor control 100% | activation, % at 10 µM | 0.04% of 200,000 active | AID 1203, 2008;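 active = activation above the mean across all tested compounds plus 3 SD, cutoff set per campaign, cut at about 5.5% in these data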
HSF1 activator: HSF-1 activators, primary screen, NIH3T3-HGL cells, MG132 stress, luminescence, single point; NIH3T3-HGL HSF-1 luciferase reporter, 8 h; 100% = twice DMSO control signal; activation, % at 9 µM; 1.7% of 300,000 active; AID 504408, 2011;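 active = mean replicate activation of at least 50% with a set share of replicates each reaching 50%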
Numbers stand for hits.

How did FC(F)(F)c1cccc(NC(=S)NC(c2ccccc2)c2ccccc2)c1 do in these assays?
Lmaj promast: inactive; HSF1 inhib: inactive; T cruzi repl: 60; Hsp70 act: inactive; HSF1 activator: inactive

How did Nc1ccccc1C(=O)NNC1=C(C(=O)C(F)(F)F)CCC1 do in these assays?
HSF1 inhib: -52; T cruzi repl: inactive; HSF1 activator: inactive

Results for CCCOc1ccc(N2C(=O)CC(SCc3nc4ccccc4[nH]3)C2=O)cc1 (stereo not given) ?
Lmaj promast: inactive; HSF1 inhib: inactive; T cruzi repl: inactive; Hsp70 act: inactive; HSF1 activator: inactive

Results for CCCCc1ccc(NC(=S)Nc2ccc(Nc3ccc(OC)cc3)cc2)cc1 ?
Lmaj promast: 59.8; HSF1 inhib: inactive; T cruzi repl: inactive; Hsp70 act: inactive; HSF1 activator: inactive

What do the screens show for `Nc1cccnc1Sc1cccc(Cl)c1`?
Lmaj promast: inactive; HSF1 inhib: inactive; T cruzi repl: inactive; Hsp70 act: inactive; HSF1 activator: inactive

How did Cc1cc(C(=O)c2cnc(/N=C/N(C)C)s2)c(F)cc1Cl do in these assays?
Lmaj promast: inactive; HSF1 inhib: inactive; T cruzi repl: inactive; Hsp70 act: inactive; HSF1 activator: inactive

How did CN(C)C(CNc1ccc([N+](=O)[O-])cc1C#N)c1ccccc1 (stereo not given) do in these assays?
Lmaj promast: inactive; HSF1 inhib: inactive; T cruzi repl: inactive; Hsp70 act: inactive; HSF1 activator: inactive

What do the screens show for `CO[C@H]1O[C@H](CBr)[C@@H](OC(=O)c2ccccc2)[C@H](O)[C@H]1O`?
HSF1 inhib: inactive; T cruzi repl: inactive; HSF1 activator: inactive

Results for O=C(CCl)N(C/C=C/c1ccccc1)c1ccc2c(c1)OCCO2 ?
Lmaj promast: 76.1; HSF1 inhib: -76.7; T cruzi repl: 92.6; Hsp70 act: inactive; HSF1 activator: inactive

Results for Cc1cccc(OCC(=O)Nc2ccc3c(c2)C(=O)NC3=O)c1 ?
HSF1 inhib: inactive; T cruzi repl: inactive; HSF1 activator: inactive

How did Clc1ccc(Sc2ccc(/C=N/n3cnnc3)o2)cc1 do in these assays?
Lmaj promast: 66.0; HSF1 inhib: inactive; T cruzi repl: inactive; Hsp70 act: inactive; HSF1 activator: inactive

Results for Cc1c(C)c2ccc(OCC(=O)Nc3ccccn3)c(C)c2oc1=O ?
HSF1 inhib: -88.4; T cruzi repl: inactive; HSF1 activator: inactive

Results for CCOc1cc(/C=N/NC(=O)c2ccc3c(c2)OCCO3)cc(Br)c1O ?
HSF1 inhib: -73.0; T cruzi repl: inactive; HSF1 activator: inactive

How did Cc1ccc(NCCC#N)cc1C do in these assays?
Lmaj promast: 50.1; HSF1 inhib: inactive; T cruzi repl: inactive; Hsp70 act: inactive; HSF1 activator: inactive

Results for CC(OC(=O)Cc1n[nH]c(=O)c2ccccc12)C(=O)Nc1ccc(F)cc1 (stereo not given) ?
HSF1 inhib: inactive; T cruzi repl: inactive; HSF1 activator: inactive

Results for Cc1cccc(C(=O)Oc2c(Br)cc(Br)cc2/C=N/NC(=O)c2ccncc2)c1 ?
HSF1 inhib: inactive; T cruzi repl: inactive; HSF1 activator: inactive

How did CCOCCCNCc1ccc(OC)cc1 do in these assays?
Lmaj promast: inactive; HSF1 inhib: inactive; T cruzi repl: inactive; Hsp70 act: inactive; HSF1 activator: inactive

What do the screens show for `COC(=O)C1=C(C)N(CC2CCCO2)C(=O)/C1=C\c1ccc(O)cc1` (stereo not given)?
Lmaj promast: inactive; HSF1 inhib: inactive; T cruzi repl: inactive; Hsp70 act: inactive; HSF1 activator: inactive

How did O=C(c1ccc([N+](=O)[O-])o1)N1CCN(c2nc3c(F)cc(F)cc3s2)CC1 do in these assays?
HSF1 inhib: inactive; T cruzi repl: 55.7; HSF1 activator: 70.8

What do the screens show for `CCOC(=O)C1(Cc2cccc(F)c2)CCN(Cc2cnn(CC)c2)CC1`?
Lmaj promast: inactive; HSF1 inhib: inactive; T cruzi repl: inactive; Hsp70 act: inactive; HSF1 activator: inactive

Results for Cc1ccc(NS(=O)(=O)c2cc(NC(=O)C(C)Oc3ccccc3)ccc2C)c(C)c1 (stereo not given) ?
Lmaj promast: 98; HSF1 inhib: inactive; T cruzi repl: inactive; Hsp70 act: inactive; HSF1 activator: inactive

How did COc1ccc2c(-c3ccccc3)cc(SC(C)C(N)=O)nc2c1 (stereo not given) do in these assays?
Lmaj promast: 81; HSF1 inhib: inactive; T cruzi repl: inactive; Hsp70 act: inactive; HSF1 activator: inactive

How did CCc1cccc2c(C(=O)CCl)c[nH]c12 do in these assays?
Lmaj promast: 57.6; HSF1 inhib: inactive; T cruzi repl: inactive; Hsp70 act: inactive; HSF1 activator: inactive

How did CC(=O)c1cccc(NC(=O)c2ccc3ccccc3c2)c1 do in these assays?
HSF1 inhib: inactive; T cruzi repl: inactive; HSF1 activator: 55

How did O=C(/C=C/c1ccc(F)cc1)NNC(=O)CCN1CCN(Cc2ccccc2)CC1 do in these assays?
Lmaj promast: 54; HSF1 inhib: inactive; T cruzi repl: inactive; Hsp70 act: inactive; HSF1 activator: inactive

What do the screens show for `O=C(CN1C(=O)NC2(CCc3ccccc32)C1=O)Nc1cc(C(F)(F)F)ccc1N1CCOCC1` (stereo not given)?
HSF1 inhib: inactive; T cruzi repl: inactive; HSF1 activator: inactive

What do the screens show for `Cc1ccc(C(=O)Nc2ccccc2C(=O)O)cc1S(=O)(=O)NCc1ccccc1`?
Lmaj promast: inactive; HSF1 inhib: -92; T cruzi repl: inactive; Hsp70 act: inactive; HSF1 activator: inactive

Results for Cc1cccc2c(N=Nc3ccccc3)c(O)[nH]c12 ?
HSF1 inhib: inactive; T cruzi repl: inactive; HSF1 activator: 61.1

How did Cc1cc(C(=O)CSc2nc3ccccc3o2)c(C)n1C1CC1 do in these assays?
Lmaj promast: inactive; HSF1 inhib: inactive; T cruzi repl: inactive; Hsp70 act: inactive; HSF1 activator: 63

How did COc1ccc(NS(=O)(=O)c2cc(NC(=O)CNC(=O)c3cccc(OC)c3)ccc2C)cc1 do in these assays?
Lmaj promast: 61; HSF1 inhib: inactive; T cruzi repl: inactive; Hsp70 act: inactive; HSF1 activator: inactive

How did CS(=O)(=O)c1ccc2nc(NC(=O)CCN3C(=O)c4ccccc4C3=O)sc2c1 do in these assays?
Lmaj promast: inactive; HSF1 inhib: inactive; T cruzi repl: inactive; Hsp70 act: inactive; HSF1 activator: inactive

What do the screens show for `COc1cc(NC(=O)C2CC(=O)N(CCc3ccc(F)cc3)C2)cc(OC)c1OC` (stereo not given)?
HSF1 inhib: inactive; T cruzi repl: inactive; HSF1 activator: inactive

Results for O=C1CC(N2CCSCC2)C(=O)N1c1cccc(Cl)c1 (stereo not given) ?
Lmaj promast: inactive; HSF1 inhib: inactive; T cruzi repl: inactive; Hsp70 act: inactive; HSF1 activator: inactive

How did CC1CCC(C(C)C)C(OCC(O)CNC(C)C)C1 (stereo not given) do in these assays?
HSF1 inhib: inactive; T cruzi repl: inactive; HSF1 activator: inactive
